Values after ≈ are worked out from the molar mass of the structure shown.
What was measured:
[1] = target: Signal peptidase I (Escherichia coli K-12) (UniProt P00803); assay: Inhibition of full length Escherichia coli His6-tagged LepB expressed in Escherichia coli C43(DE3) at 100 uM using dabcyl-VEVGGTATAGAFSRPGLE-(EDANS) as substrate preincubated for 10 mins followed by substrate addition measured for 2 hrs by FRET assay relative to control
How it was run: (§1)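 Enzyme came from the membrane fraction, extracted with 1% reduced Triton X-100 and purified by metal-chelation chromatography in 0.5% detergent. FRET pair was dabcyl acceptor and EDANS donor. EcLepB (final about 50 nM) was pre-incubated with compound 10 min at 22 °C. Reaction was then run with 8 µM substrate, following the linear fluorescence increase at 22 °C for 2 h.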

Signal peptidase I = Signal peptidase I (Escherichia coli K-12, UniProt P00803); assay: Inhibition of full length Escherichia coli His6-tagged LepB expressed in Escherichia coli C43(DE3) using dabcyl-VEVGGTATAGAFSRPGLE-(EDANS) as substrate preincubated for 10 mins followed by substrate addition measured for 2 hrs by FRET assay
Signal peptidase I, sequence (P00803 whole entry): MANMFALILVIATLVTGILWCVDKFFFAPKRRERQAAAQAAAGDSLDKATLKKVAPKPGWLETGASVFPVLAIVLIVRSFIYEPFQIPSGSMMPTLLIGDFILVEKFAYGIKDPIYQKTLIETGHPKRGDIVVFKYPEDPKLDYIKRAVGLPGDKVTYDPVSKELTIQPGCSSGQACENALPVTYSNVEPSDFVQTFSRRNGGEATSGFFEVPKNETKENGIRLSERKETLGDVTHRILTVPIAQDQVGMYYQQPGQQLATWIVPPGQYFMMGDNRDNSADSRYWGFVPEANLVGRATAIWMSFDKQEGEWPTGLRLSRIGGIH
How it was run: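 Enzyme extracted from the membrane fraction with 1% reduced Triton X-100 and purified by metal-chelation chromatography in 0.5% detergent. Enzyme (final ~50 nM) was pre-incubated with compound for 10 min at 22 °C. The linear rise in EDANS donor fluorescence (dabcyl acceptor) was then followed at 22 °C for 2 h. IC50 came from non-linear regression of sigmoidal rate-versus-concentration curves.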

[2] = target: Signal peptidase I (Escherichia coli K-12) (UniProt P00803); assay: Inhibition of full length Escherichia coli His6-tagged LepB expressed in Escherichia coli C43(DE3) assessed as residual activity at 2.5 uM using dabcyl-VEVGGTATAGAFSRPGLE-(EDANS) as substrate preincubated for 10 mins followed by substrate addition measured for 2 hrs by FRET assay relative to control; how it was run: as §1
[3] = target: Signal peptidase I (Escherichia coli K-12) (UniProt P00803); assay: Inhibition of full length Escherichia coli His6-tagged LepB expressed in Escherichia coli C43(DE3) assessed as residual activity at 5 uM using dabcyl-VEVGGTATAGAFSRPGLE-(EDANS) as substrate preincubated for 10 mins followed by substrate addition measured for 2 hrs by FRET assay relative to control; how it was run: as §1
[4] = target: Signal peptidase I (Escherichia coli K-12) (UniProt P00803); assay: (§2) Inhibition of full length Escherichia coli His6-tagged LepB expressed in Escherichia coli C43(DE3) assessed as residual activity at 10 uM using dabcyl-VEVGGTATAGAFSRPGLE-(EDANS) as substrate preincubated for 10 mins followed by substrate addition measured for 2 hrs by FRET assay relative to control; how it was run: as §1
[5] = target: Signal peptidase I (Escherichia coli K-12) (UniProt P00803); assay: as §2, with “at 1.25” for “at 10”; how it was run: as §1
[6] = target: Signal peptidase I (Escherichia coli K-12) (UniProt P00803); assay: as §2, with “at 0.625” for “at 10”; how it was run: as §1
[7] = target: Signal peptidase I (Escherichia coli K-12) (UniProt P00803); assay: as §2, with “at 0.313” for “at 10”; how it was run: as §1
[8] = target: Signal peptidase I (Escherichia coli K-12) (UniProt P00803); assay: as §2, with “at 0.156” for “at 10”; how it was run: as §1
[9] = target: Signal peptidase I (Escherichia coli K-12) (UniProt P00803); assay: as §2, with “at 0.078” for “at 10”; how it was run: as §1
[10] = target: Signal peptidase I (Escherichia coli K-12) (UniProt P00803); assay: as §2, with “at 0.039” for “at 10”; how it was run: as §1
[11] = target: Signal peptidase I (Escherichia coli K-12) (UniProt P00803); assay: as §2, with “at 0.02” for “at 10”; how it was run: as §1
[12] = target: Signal peptidase I (Escherichia coli K-12) (UniProt P00803); assay: as §2, with “at 0.01” for “at 10”; how it was run: as §1
Escherichia coli [13] = assay: Antibacterial activity against wild type Escherichia coli ATCC 25922 after 16 to 20 hrs by broth microdilution assay; assay type: functional
How it was run: (§3)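 MIC by broth microdilution in cation-adjusted Mueller-Hinton II medium, following EUCAST and CLSI guidelines; panel of Gram-negative strains plus S. aureus ATCC 29213.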

Escherichia coli [14] = assay: Antibacterial activity against Escherichia coli CH3130 harboring tolC deletion mutant after 16 to 20 hrs by broth microdilution assay; assay type: functional
How it was run: (§4)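 Broth microdilution MIC in cation-adjusted Mueller-Hinton II medium, following EUCAST and CLSI guidelines; tested on a panel of Gram-negative strains plus S. aureus ATCC 29213 (wild-type).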

Escherichia coli [15] = assay: Antibacterial activity against Escherichia coli D22 harboring lpxC mutant after 16 to 20 hrs by broth microdilution assay; assay type: functional; how it was run: as §4
Pseudomonas aeruginosa [16] = assay: Antibacterial activity against wild type Pseudomonas aeruginosa PAO1 after 16 to 20 hrs by broth microdilution assay; assay type: functional; how it was run: as §3
Pseudomonas aeruginosa [17] = assay: Antibacterial activity against wild type Pseudomonas aeruginosa PAO750 harboring efflux defective mutant after 16 to 20 hrs by broth microdilution assay; assay type: functional; how it was run: as §4
Klebsiella pneumoniae = assay: Antibacterial activity against wild type Klebsiella pneumoniae […] after 16 to 20 hrs by broth microdilution assay; assay type: functional; how it was run: as §3
Staphylococcus aureus = assay: Antibacterial activity against wild type Staphylococcus aureus ATCC 29213 after 16 to 20 hrs by broth microdilution assay; assay type: functional; how it was run: as §3
Acinetobacter baumannii = assay: Antibacterial activity against wild type Acinetobacter baumannii ATCC 19606 after 16 to 20 hrs by broth microdilution assay; assay type: functional; how it was run: as §3
[18] = Cytotoxicity against human HepG2 cells assessed as reduction in cell viability after 72 hrs by fluorescein diacetate dye based fluorometric microculture assay; assay type: toxicity
How it was run: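 FMCA on HepG2 cells read at 72 h. Survival index (%) is fluorescence in test wells as percent of control cultures, with blank values subtracted. IC50 was obtained by non-linear regression of log concentration-effect curves.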

[19] = Hemolytic activity against human RBC at 100 uM after 45 mins by spectrophotometric method relative to control; assay type: ADME, cell-based, Erythrocyte; conditions: red blood cells (RBC), read-out: Activity
How it was run: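 Hemolysis was tested using red blood cells from heparinized human blood.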

[20] = target: Signal peptidase I (Escherichia coli K-12) (UniProt P00803); assay: as §2, with “at 0.002” for “at 10”; how it was run: as §1
[21] = target: Signal peptidase I (Escherichia coli K-12) (UniProt P00803); assay: as §2, with “at 0.001” for “at 10”; how it was run: as §1
[22] = target: Signal peptidase I (Escherichia coli K-12) (UniProt P00803); assay: as §2, with “at 0.0005” for “at 10”; how it was run: as §1

Signal peptidase I (Escherichia coli K-12), sequence (P00803 whole entry): as above

inhibition [1] [%] | SMILES | IC50 (Signal peptidase I) [nM] | Activity [2] [%] | Activity [3] [%] | Activity [4] [%] | Activity [5] [%] | Activity [6] [%] | Activity [8] [%] | Activity [12] [%] | MIC (Escherichia coli [13]) [µg/mL] | MIC (Escherichia coli [14]) [µg/mL] | MIC (Escherichia coli [15]) [µg/mL] | MIC (Pseudomonas aeruginosa [16]) [µg/mL] | MIC (Pseudomonas aeruginosa [17]) [µg/mL] | MIC (Klebsiella pneumoniae) [µg/mL] | MIC (Staphylococcus aureus) [µg/mL] | MIC (Acinetobacter baumannii) [µg/mL] | IC50 at 72 h [18] [nM] | hemolysis at 0.75 h, 100 µM [19] [%] | also measured
13.3 | CC(=O)N[C@@H](C)C(=O)N[C@@H](CC(N)=O)C(=O)N[C@@H](C)C(=O)C(=O)NC(C)(C)C |  |  |  |  |  |  |  |  |  |  |  |  |  |  |  |  |  |  | 
32.3 | CC(=O)N1CCC[C@H]1C(=O)N[C@H](C(=O)N[C@@H](C)C(=O)N[C@@H](CC(N)=O)C(=O)N[C@@H](C)C(=O)C(=O)NCc1cccc2ccccc12)[C@H](C)O |  |  |  |  |  |  |  |  |  |  |  |  |  |  |  |  |  |  | 
38 | CCCCCCCCCC(=O)N1CCC[C@H]1C(=O)N[C@H](C(=O)N[C@@H](C)C(=O)N[C@@H](CC(N)=O)C(=O)N[C@@H](C)C(=O)O)[C@H](C)O |  |  |  |  |  |  |  |  |  |  |  |  |  |  |  |  |  |  | 

The remaining lines, values behind:

SMILES | inhibition [1] [%] | IC50 (Signal peptidase I) [nM] | Activity [2] [%] | Activity [3] [%] | Activity [4] [%] | Activity [5] [%] | Activity [6] [%] | Activity [8] [%] | Activity [12] [%] | MIC (Escherichia coli [13]) [µg/mL] | MIC (Escherichia coli [14]) [µg/mL] | MIC (Escherichia coli [15]) [µg/mL] | MIC (Pseudomonas aeruginosa [16]) [µg/mL] | MIC (Pseudomonas aeruginosa [17]) [µg/mL] | MIC (Klebsiella pneumoniae) [µg/mL] | MIC (Staphylococcus aureus) [µg/mL] | MIC (Acinetobacter baumannii) [µg/mL] | IC50 at 72 h [18] [nM] | hemolysis at 0.75 h, 100 µM [19] [%] | also measured
CCCCCCc1ccc(-c2ccc(C(=O)N3CCC[C@H]3C(=O)N[C@H](C(=O)N[C@@H](C)C(=O)N[C@@H](CC(N)=O)C(=O)N[C@@H](C)B(O)O)[C@H](C)O)cc2)cc1 | > 50 | 230 | 7.49 | 4.71 | 7.23 | 16.8 | 33.5 | 62.6 | 97.1 | > 64 | > 64 | > 64 | > 64 | > 64 | > 64 | 4 (≈ 5.43 µM) | > 64 | > 64000 | 1.1 | Activity [7]: 38.4%; Activity [9]: 95.5%; Activity [10]: 97%; Activity [11]: 97.9%
CCCCCCCCCC(=O)N1CCC[C@H]1C(=O)N[C@H](C(=O)N[C@@H](C)C(=O)N[C@@H](CC(N)=O)C(=O)N[C@@H](C)C(=O)N1CCC[C@H]1C(=O)NC)[C@H](C)O | 31.3 |  |  |  |  |  |  |  |  |  |  |  |  |  |  |  |  |  |  | 
CCCCCCc1ccc(-c2ccc(C(=O)N3CC(CN)C[C@H]3C(=O)N[C@H](C(=O)N[C@@H](C)C(=O)N[C@@H](CC(N)=O)C(=O)N[C@@H](C)B3O[C@@H]4C[C@@H]5C[C@@H](C5(C)C)[C@]4(C)O3)[C@H](C)O)cc2)cc1 (stereo partly drawn) | > 50 | 18 | 0.353 | 4.04 | 3.93 | 0.881 | 5.53 | 6.31 | 81.6 | 32 (≈ 35.6 µM) | 4 (≈ 4.44 µM) | 1 (≈ 1.11 µM) | 64 (≈ 71.1 µM) | 8 (≈ 8.89 µM) | 16 (≈ 17.8 µM) | 0.5 (≈ 0.556 µM) | 32 (≈ 35.6 µM) | 18600 | 5.7 | Activity [20]: 88.8%; Activity [11]: 37.6%; Activity [21]: 89.7%; Activity [22]: 99.3%
CCCCc1ccc(-c2ccc(C(=O)N[C@@H](CCN)C(=O)N[C@H](C(=O)N[C@@H](C)C(=O)N[C@@H](CCCCN)C(=O)N[C@@H](C)B3O[C@@H]4C[C@@H]5C[C@@H](C5(C)C)[C@]4(C)O3)[C@H](C)O)cc2)cc1 |  | 110 | 3.33 | 0.501 | -0.117 | 0.522 | 6.98 | 25.3 | 86.8 | 8 (≈ 9.3 µM) | 4 (≈ 4.65 µM) | 1 (≈ 1.16 µM) | 32 (≈ 37.2 µM) | 8 (≈ 9.3 µM) | 2 (≈ 2.33 µM) | < 0.125 | 32 (≈ 37.2 µM) | 12500 | 12.8 | Activity [20]: 98.2%; Activity [7]: 18.9%; Activity [9]: 72.7%; Activity [10]: 80.2%
CC(=O)N[C@@H](C)C(=O)C(=O)NCc1cccc2ccccc12 | 31 |  |  |  |  |  |  |  |  |  |  |  |  |  |  |  |  |  |  | 

Source: ChEMBL document CHEMBL3877308, “Design, synthesis and in vitro biological evaluation of oligopeptides targeting E. coli type I signal peptidase (LepB)” (Bioorg Med Chem, 2017)
